From PubChem
GPR7 antagonist = blocks human GPR7 receptor signaling; inhibition, % at 4.4 µM; 1.1% of 290,000 active; AID 1861; GPR7-expressing cells, fluorescence antagonist assay; P48145; in the data active = inhibition above about 16%, passing the limit was not always enough;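 note: cells stimulated with the agonist NPW; 0% = agonist with vehicle and 100% = vehicle without agonist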
OX1R antag-1 = blocks the human orexin 1 receptor. OX1R-expressing cells, FRET antagonist read-out. inhibition, % at 6.6 µM. 1.8% of 330,000 active; in the data active = inhibition mostly above about 38%, no sharp cut-off; inactive = mostly below about 40%;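 note: 0% = agonist challenge alone and 100% = reference antagonist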
TAAR1 ag = agonists of human TAAR1; AID 624467; 0.99% of 360,000 active; CHO RD-HGA16 TAAR1, Fluo-8 calcium fluorescence; vehicle wells 0%, saturating PEA agonist 100%; activation, % at 3 µM;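 active = activation above the mean activation of all test compounds in the run plus 3 SD, cut at about 38% in these data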
Target sequence (Q96RJ0 whole entry, looked up): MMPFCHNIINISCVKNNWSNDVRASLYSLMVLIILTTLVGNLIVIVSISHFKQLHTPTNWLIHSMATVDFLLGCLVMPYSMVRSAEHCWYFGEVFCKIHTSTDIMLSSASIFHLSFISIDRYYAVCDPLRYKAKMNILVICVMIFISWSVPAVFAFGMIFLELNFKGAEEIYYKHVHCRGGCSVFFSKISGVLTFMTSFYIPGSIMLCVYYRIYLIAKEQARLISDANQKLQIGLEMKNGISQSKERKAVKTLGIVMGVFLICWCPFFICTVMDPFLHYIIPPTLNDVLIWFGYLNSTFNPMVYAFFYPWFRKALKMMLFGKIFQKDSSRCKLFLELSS
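Test system: RD-HGA16 (CHO) cells co-expressing Gα16 and hTAAR1 / Benchmarks: DMSO vehicle as 0%, PEA at EC100 as 100% / Repeats: no replicates (n 1) / Measure: % activation from peak over basal fluorescence ratio, DMSO-to-PEA scaled / Timing: 17-24 h plating, Fluo-8 75 min 37 °C, 30 min RT / Technique: kinetic Fluo-8 calcium fluorescence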
TAAR1 antagonist = antagonists of human TAAR1; inhibition, % at 3 µM; CHO RD-HGA16 TAAR1, Fluo-8 calcium fluorescence, antagonist; 1.5% of 360,000 active; Q96RJ0;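 active = inhibition above a per-plate cutoff, the mean inhibition of test compounds on that plate plus 3 SD, cut at about 49% in these data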;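 note: 0% = DMSO plus EC80 beta-PEA response and 100% = DMSO alone without agonist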
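System: RD-HGA16 CHO cells with stable hTAAR1 and Gα16 | Probe or stimulus: EC80 β-phenethylamine stimulus | Dosing: 3 µM, single point | Times: Dye loading 75 min at 37 °C, then 30 min room temperature | Measured by: Fluo-8 calcium-sensitive fluorescence | Read-out basis: % inhibition of agonist calcium response | Replicates: n of 1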
OX1R antag-2 = human HCRTR1 antagonism; O43613; CHO/OX1R cells, Fluo-8 calcium fluorescence, orexin A; inhibition, % at 5 µM; 0.43% of 330,000 active; AID 434989;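 active = inhibition above its plate's threshold, mean inhibition of all tested compounds on the plate plus 3 SD, cut at about 37% in these data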;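 note: 0% = orexin A challenge wells and 100% = SB-334867-A antagonist wells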
CHO parental Ca = counter-screen for OX1R antagonists: effect in parental CHO cells; parental CHO-K1, ATP-induced calcium, Fluo-8 fluorescence; inhibition, % at 5.6 µM; 0.63% of 330,000 active; AID 463079;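 active = inhibition above that plate's mean sample inhibition plus 3 SD, cut at about 26% in these data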;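 note: 0% = ATP-challenged DMSO wells and 100% = DMSO wells without ATP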
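Measured by: calcium-sensitive Fluo-8 fluorescence / Test system: CHO parental line / Controls: ATP-challenged DMSO wells low, unchallenged DMSO wells high / Measure: % inhibition / Compound: single nominal dose of 5.6 µM per compound / Replicates: single well per compound, no replicates / Reagent: ATP as calcium-mobilizing challenge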
Starred values were filed as active, the others as inactive; x = no result shown. An excerpt weighted towards active compounds, which were near 4.6% of everything screened.

SMILES	GPR7 antagonist	OX1R antag-1	TAAR1 ag	TAAR1 antagonist	OX1R antag-2	CHO parental Ca
O=C(Nc1cccc(F)c1)Nc1ccc2c(c1)CCC2	-4.4	24.4	0.8	14.1	-1.6	22.2
COc1ccccc1C(=O)Nc1nnc(-c2ccccc2)s1	-7.0	51.2*	-0.3	2.6	-19.6	-22.1
O=C(Cc1csc2ccccc12)NCC1CC1	x	x	-0.2	2.7	x	x
CCOC(=O)C1CCN(S(=O)(=O)c2ccc(OC)c(Cl)c2)CC1	-5.7	22.1	-0.1	11.7	-0.4	-7.7
N#Cc1c(SC(C(=O)O)c2ccccc2)nc2c(c1-c1cccs1)CCCC2 (centres undefined)	-8.4	33.0	37.9*	-9.7	-27.2	-20.2
O=C(CC1S/C(=N/N=C/c2c[nH]c3ccccc23)NC1=O)Nc1ccccc1 (centres undefined)	18.0*	14.0	4.6	18.1	1.4	7.3
O=C1NC(=Nc2ccccc2Cl)S/C1=C\c1cc([N+](=O)[O-])ccc1O	-9.6	72.5*	11.5	26.6	7.3	14.4
O=C(CCC(=O)Nc1ccccc1)NNC(=O)COc1ccccc1	6.3	-3.8	4.9	-16.7	4.9	-6.0
COc1cc(NC(=O)c2cc3ccccc3o2)c(OC)cc1Br	-0.1	25.1	9.1	1.6	-15.0	-20.7
Cc1cc(=O)[nH]c2c(C)cc(S(=O)(=O)Nc3ccc(O)cc3)cc12	-3.8	4.5	2.7	-13.5	-12.5	-1.4
CN(C)c1ccc(/C=C2\CCC/C(=C\c3ccccc3)C2=O)cc1	-1.5	23.6	18.7	17.7	36.6	50.8*
O=C(N/N=C/c1ccc(Cl)c([N+](=O)[O-])c1)c1ccc2nc[nH]c2c1	4.5	57.6*	11.4	20.3	-2.8	-5.9
COc1ccc(C2CC(=O)C(C=NCCN3CCN(C(C)=O)CC3)=C(O)C2)cc1 (centres undefined)	-7.8	7.6	11.8	-6.5	3.1	-5.6
NC(=O)c1c(NC(=O)c2ccccc2Cl)sc2c1CCC2	-6.4	34.5	-0.9	-12.7	-7.2	-16.9
O=C(Nc1ccc(F)cc1)Nc1cccc(Br)c1	x	57.6*	6.3	21.9	61.4*	75.8*
CCCCC[C@@H](C)N1C[C@@H](COCc2ccccc2)Oc2cc(N3CCC[C@H]3C(N)=O)ccc2S1(=O)=O	x	x	3.2	-38.1	x	x
O=C(CNC(=O)c1ccccc1Cl)N/N=C/c1ccc([N+](=O)[O-])s1	-3.6	51.1*	11.6	-8.6	-24.5	-3.5
COc1ccc(OC)c(N(CC(=O)NC2CC3CCC2C3)S(=O)(=O)c2ccccc2)c1 (centres undefined)	20.0	46.3*	6.4	-22.4	-41.1	-39.8
CCN(CC)C(=O)CSc1nnc(COc2ccc(OC)cc2)n1N	-6.5	14.7	0.4	-11.0	-13.9	12.0
Cc1ccc(NC(=O)CN(C)CC(=O)Nc2ccccc2Oc2ccccc2)cc1	2.6	6.6	-1.3	-9.6	-15.4	-7.2
CN=C1SC(CC(=O)NCCc2ccc(OC)c(OC)c2)C(=O)N1C (centres undefined)	8.5	3.6	0.7	-24.3	104.4*	100.7*
c1coc(CSSCc2ccco2)c1	x	-0.4	5.2	-21.9	-11.9	-6.7
O=C1C(=O)c2ccccc2C(O)=C1c1cccc([N+](=O)[O-])c1	-4.1	51.8*	-0.2	-27.6	0.7	-15.7
CC#CCOCC1CN(C)C(=O)O1 (centres undefined)	x	x	2.1	-21.7	x	x
CN1CCN(NC(=O)c2cc([N+](=O)[O-])cc([N+](=O)[O-])c2)CC1	-12.7	71.3*	7.6	-11.9	-4.5	-8.8
Cc1ccc(-c2ccc(CN3C(CC(C)C)C(=O)N(Cc4cn(CCC5OCCCO5)nn4)CCS3(=O)=O)cc2)cc1 (centres undefined)	x	x	10.0	58.2*	x	x
Cc1ccc2nc(/C(C#N)=C\c3cc(C)n(-c4cccc([N+](=O)[O-])c4)c3C)[nH]c2c1	-12.5	58.7*	8.7	27.6	-1.8	1.7
